Activity calls are given as the source filed them. The calls are words filed in the database; no cut-off is given here.
Assays:
[1] = Solubility of the compound in buffer/DMSO at 100 uM; format: physicochemical
[2] = target: T1, NAD-dependent protein deacetylase sirtuin-3, mitochondrial (Homo sapiens) (UniProt Q9NTG7); assay: Inhibition of human N-terminal His-tagged SIRT3 (102 to 399 residues) expressed in Escherichia coli at 100 uM using p53 (Gln-Pro-Lys-Lys(Ac)) (317 to 320 residues) as substrate incubated for 3 hrs measured up to 30 mins by fluorescence assay relative to control
T1 sequence (whole entry): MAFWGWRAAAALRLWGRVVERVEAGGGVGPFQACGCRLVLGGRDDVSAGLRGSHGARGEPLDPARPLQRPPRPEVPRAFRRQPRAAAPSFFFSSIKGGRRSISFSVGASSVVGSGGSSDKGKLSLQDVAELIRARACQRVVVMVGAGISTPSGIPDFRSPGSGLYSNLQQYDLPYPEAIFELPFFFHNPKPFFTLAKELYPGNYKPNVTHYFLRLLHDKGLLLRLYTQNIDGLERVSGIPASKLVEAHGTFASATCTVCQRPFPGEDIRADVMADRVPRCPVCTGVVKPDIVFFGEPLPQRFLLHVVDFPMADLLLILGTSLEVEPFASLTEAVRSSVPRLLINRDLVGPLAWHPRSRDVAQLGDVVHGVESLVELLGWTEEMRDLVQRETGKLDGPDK

[3] = target: NAD-dependent protein deacylase sirtuin-5, mitochondrial (Homo sapiens) (UniProt Q9NXA8); assay: Inhibition of human N-terminal His-tagged SIRT5 (37 to 310 residues) expressed in Escherichia coli at 100 uM using flour de lys succinyl as substrate incubated for 3 hrs measured up to 30 mins by fluorescence assay relative to control
Sequence of NAD-dependent protein deacylase sirtuin-5, mitochondrial (Homo sapiens) (Q9NXA8 37-310 limits assumed): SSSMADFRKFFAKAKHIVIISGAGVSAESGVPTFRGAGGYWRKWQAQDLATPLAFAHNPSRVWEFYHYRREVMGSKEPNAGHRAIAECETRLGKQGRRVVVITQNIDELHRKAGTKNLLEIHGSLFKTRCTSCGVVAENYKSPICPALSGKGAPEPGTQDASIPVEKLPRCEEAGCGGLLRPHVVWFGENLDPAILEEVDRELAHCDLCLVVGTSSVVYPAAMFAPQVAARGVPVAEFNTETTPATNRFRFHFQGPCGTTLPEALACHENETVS

[4] = target: T2, NAD-dependent protein deacetylase sirtuin-1 (Homo sapiens) (UniProt Q96EB6); assay: Inhibition of human N-terminal His-tagged SIRT1 expressed in Escherichia coli at 100 uM using p53 (Arg-His-Lys-Lys(Ac)) (379 to 382 residues) as substrate incubated for 3 hrs measured up to 30 mins by fluorescence assay relative to control
T2 sequence (whole entry): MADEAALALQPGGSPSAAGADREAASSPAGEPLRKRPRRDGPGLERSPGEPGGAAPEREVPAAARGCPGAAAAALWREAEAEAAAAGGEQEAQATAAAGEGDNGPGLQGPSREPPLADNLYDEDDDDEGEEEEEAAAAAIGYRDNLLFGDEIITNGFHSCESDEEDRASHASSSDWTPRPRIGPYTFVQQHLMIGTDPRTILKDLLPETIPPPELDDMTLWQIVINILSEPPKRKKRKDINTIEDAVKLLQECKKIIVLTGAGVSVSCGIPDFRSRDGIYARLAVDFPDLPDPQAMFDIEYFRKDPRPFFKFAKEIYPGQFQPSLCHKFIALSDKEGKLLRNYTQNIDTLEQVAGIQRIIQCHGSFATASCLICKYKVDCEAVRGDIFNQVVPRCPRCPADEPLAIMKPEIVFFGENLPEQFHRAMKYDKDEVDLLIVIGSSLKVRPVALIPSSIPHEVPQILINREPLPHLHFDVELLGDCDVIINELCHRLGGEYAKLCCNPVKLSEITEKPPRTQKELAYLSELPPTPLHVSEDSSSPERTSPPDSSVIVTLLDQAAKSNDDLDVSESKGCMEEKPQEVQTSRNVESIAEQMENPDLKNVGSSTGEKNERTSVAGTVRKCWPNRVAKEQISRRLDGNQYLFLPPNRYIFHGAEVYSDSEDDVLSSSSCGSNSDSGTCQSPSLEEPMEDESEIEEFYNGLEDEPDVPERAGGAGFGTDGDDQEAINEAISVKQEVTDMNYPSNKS

MCF7 [5] = assay: Growth inhibition of human MCF7 cells measured after 72 hrs by AlamarBlue assay; format: functional
Summary of the method: (§1)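 MCF-7 cells in DMEM with 10% FBS were seeded at 1×10³ cells/well. After 24 h at 37°C, 5% CO₂, compound in medium was added at varying concentrations for 72 h. AlamarBlue was then added for 3 h and fluorescence read (ex 540/em 590 nm). Percent growth was calculated from the readings, and GI50 from the dose response. Three independent determinations.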

[6] = target: T3, NAD-dependent protein deacetylase sirtuin-2 (Homo sapiens, UniProt Q8IXJ6); assay: Inhibition of human N-terminal His-tagged SIRT2 expressed in Escherichia coli using p53 (Gln-Pro-Lys-Lys(Ac)) (317 to 320 residues) as substrate incubated for 3 hrs measured up to 30 mins in presence of NAD+ by fluorescence-based Michaelis-Menten plot analysis; details: in the assay text read “incubated for 45 mins” for “incubated for 3 hrs”
T3 sequence (Q8IXJ6 whole entry): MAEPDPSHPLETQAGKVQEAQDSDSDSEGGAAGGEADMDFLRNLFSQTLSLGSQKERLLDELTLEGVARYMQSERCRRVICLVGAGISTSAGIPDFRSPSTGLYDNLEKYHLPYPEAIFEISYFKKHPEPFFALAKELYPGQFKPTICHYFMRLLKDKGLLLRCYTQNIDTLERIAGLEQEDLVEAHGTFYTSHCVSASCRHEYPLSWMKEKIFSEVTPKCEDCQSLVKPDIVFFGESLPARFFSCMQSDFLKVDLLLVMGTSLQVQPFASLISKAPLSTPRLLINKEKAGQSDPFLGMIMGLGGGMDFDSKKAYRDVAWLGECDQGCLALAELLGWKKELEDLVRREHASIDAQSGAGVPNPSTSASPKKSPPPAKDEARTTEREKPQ
Summary of the method: (§2)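 The Fluor de Lys SIRT2 assay was run with reaction time shortened to 45 min. The acetylated substrate concentration was varied at saturating NAD⁺. Inhibitor was tested at 0, 0.1, 0.4, 0.6 and 1 µM, or at 0, 0.02, 0.06, 0.1 and 0.4 µM. Ki was derived from Michaelis–Menten and Lineweaver–Burk plots.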

[7] = target: T3, NAD-dependent protein deacetylase sirtuin-2; assay: Inhibition of human N-terminal His-tagged SIRT2 expressed in Escherichia coli using p53 (Gln-Pro-Lys-Lys(Ac)) (317 to 320 residues) as substrate incubated for 3 hrs measured up to 30 mins by fluorescence assay
MCF7 [8] = assay: Growth inhibition of human MCF7 cells at 30 uM measured after 72 hrs by AlamarBlue assay relative to control; format: functional; details: MCF7, 72 h, read-out: GI; summary of the method: as §1
[9] = target: T4, NAD-dependent protein deacetylase sirtuin-1 (Homo sapiens, UniProt Q96EB6); assay: Inhibition of human N-terminal His-tagged SIRT1 expressed in Escherichia coli using p53 (Arg-His-Lys-Lys(Ac)) (379 to 382 residues) as substrate incubated for 3 hrs measured up to 30 mins by fluorescence assay
T4 sequence (Q96EB6 whole entry): T2 sequence (whole entry)

[10] = target: T5, NAD-dependent protein deacetylase sirtuin-2 (Homo sapiens) (UniProt Q8IXJ6); assay: Binding affinity to recombinant human full-length N-terminal His-tagged SIRT2 expressed in baculovirus infected Sf9 insect cells assessed as ADP ribose-compound complex formation measured after 5 mins in presence of NAD+ by MALDI-TOF analysis
T5 sequence (whole entry): T3 sequence (Q8IXJ6 whole entry)
Summary of the method: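 Recombinant SIRT2 at 1.9 µM, 500 µM NAD⁺ and 1 mM compound were reacted for 5 min at 37°C in 40 mM sodium phosphate pH 7.0 with 240 mM NaCl, 120 mM imidazole, 0.2 mM DTT, 20% glycerol and 2% DMSO. Controls lacked compound, NAD⁺ or enzyme. Mixtures were diluted, desalted on C18 tips and analysed by MALDI-TOF in reflectron negative-ion mode with α-cyano-4-hydroxycinnamic acid matrix.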

[11] = target: T5, NAD-dependent protein deacetylase sirtuin-2 (Homo sapiens); assay: Inhibition of human N-terminal His-tagged SIRT2 expressed in Escherichia coli at 1 uM using p53 (Gln-Pro-Lys-Lys(Ac)) (317 to 320 residues) as substrate incubated for 3 hrs measured up to 30 mins by fluorescence assay relative to control
N2a [12] = assay: Induction of neurite outgrowth in mouse Neuro2a cells assessed as differentiated cells at 2 uM measured after 48 hrs by microscopic analysis (reference value: 4.18 +/- 1.67%); format: functional
Summary of the method: (§3)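 N2a cells were plated at 1×10⁴ cells/mL in DMEM with 10% FBS, then switched to DMEM with 2% FBS for differentiation. Compound was added for 24 or 48 h and morphology scored by microscopy. A cell counted as differentiated if it had ≥1 neurite longer than twice the soma diameter; ≥100 cells were counted per condition. Triplicate experiments, mean ± SD, one-way ANOVA with Dunnett's test.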

[13] = target: Histone deacetylase (Homo sapiens) (UniProt Q13547+O15379+Q9UBN7+Q92769+Q9UQL6+Q8WUI4+Q9BY41+Q96DB2+P56524+Q9UKV0+Q969S8); assay: Inhibition of HDAC in human HeLa cell nuclear extract at 2.5 to 100 uM using fluor de lys as substrate by fluorescence assay; format: cell-free
[14] = target: Lysine-specific demethylase 5A (Homo sapiens) (UniProt P29375); assay: Inhibition of human C-terminal FLAG-tagged KDM5A (1 to 1090 residues) expressed in baculovirus infected Sf9 insect cells at 2.5 to 100 uM using H3(1-21)K4(Me3)-GGK(Biotin)/2-OG as substrate measured after 1 hr by Alphalisa assay
Sequence of Lysine-specific demethylase 5A (Homo sapiens) (P29375 whole entry, the tested form may be a part): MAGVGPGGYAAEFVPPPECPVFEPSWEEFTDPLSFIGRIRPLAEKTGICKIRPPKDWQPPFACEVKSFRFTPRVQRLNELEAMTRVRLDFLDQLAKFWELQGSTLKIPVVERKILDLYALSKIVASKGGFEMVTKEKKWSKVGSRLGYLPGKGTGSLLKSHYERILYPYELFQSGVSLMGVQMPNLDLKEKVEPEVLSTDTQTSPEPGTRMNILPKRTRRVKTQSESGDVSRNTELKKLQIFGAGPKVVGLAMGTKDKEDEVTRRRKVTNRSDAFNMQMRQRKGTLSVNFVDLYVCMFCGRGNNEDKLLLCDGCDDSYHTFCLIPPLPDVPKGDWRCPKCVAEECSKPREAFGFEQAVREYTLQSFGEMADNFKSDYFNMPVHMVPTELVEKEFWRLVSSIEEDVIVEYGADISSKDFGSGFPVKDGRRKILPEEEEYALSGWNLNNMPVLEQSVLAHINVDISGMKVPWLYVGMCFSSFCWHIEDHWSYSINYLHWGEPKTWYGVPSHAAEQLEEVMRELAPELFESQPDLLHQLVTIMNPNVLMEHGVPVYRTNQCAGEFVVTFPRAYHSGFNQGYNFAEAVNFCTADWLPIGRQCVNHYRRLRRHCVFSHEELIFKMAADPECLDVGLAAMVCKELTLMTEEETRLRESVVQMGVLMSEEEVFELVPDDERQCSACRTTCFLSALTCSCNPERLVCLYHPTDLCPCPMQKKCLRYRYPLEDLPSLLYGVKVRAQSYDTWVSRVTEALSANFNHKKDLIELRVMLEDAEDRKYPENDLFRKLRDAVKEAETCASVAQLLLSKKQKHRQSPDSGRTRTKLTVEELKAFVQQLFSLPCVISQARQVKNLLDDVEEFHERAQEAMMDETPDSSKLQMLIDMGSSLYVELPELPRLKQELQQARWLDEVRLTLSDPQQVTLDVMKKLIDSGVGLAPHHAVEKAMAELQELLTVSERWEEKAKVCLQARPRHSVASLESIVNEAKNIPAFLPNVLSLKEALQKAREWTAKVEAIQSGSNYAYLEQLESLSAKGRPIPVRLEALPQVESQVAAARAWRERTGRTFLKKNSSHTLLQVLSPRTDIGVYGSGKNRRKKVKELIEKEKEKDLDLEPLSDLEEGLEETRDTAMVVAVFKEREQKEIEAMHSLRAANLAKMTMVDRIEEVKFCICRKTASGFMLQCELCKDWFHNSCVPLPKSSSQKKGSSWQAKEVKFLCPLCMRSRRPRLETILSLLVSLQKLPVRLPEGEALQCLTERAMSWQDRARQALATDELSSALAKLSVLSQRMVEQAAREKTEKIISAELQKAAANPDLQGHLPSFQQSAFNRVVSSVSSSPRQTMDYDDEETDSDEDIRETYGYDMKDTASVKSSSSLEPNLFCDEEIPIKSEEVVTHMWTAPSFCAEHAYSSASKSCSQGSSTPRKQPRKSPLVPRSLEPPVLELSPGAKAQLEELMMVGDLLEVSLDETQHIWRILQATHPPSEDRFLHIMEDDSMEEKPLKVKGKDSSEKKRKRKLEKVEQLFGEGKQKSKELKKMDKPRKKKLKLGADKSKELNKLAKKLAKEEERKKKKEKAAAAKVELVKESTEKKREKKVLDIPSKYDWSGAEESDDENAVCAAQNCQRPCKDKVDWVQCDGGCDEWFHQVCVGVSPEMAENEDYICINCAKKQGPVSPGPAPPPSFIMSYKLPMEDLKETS

[15] = target: T5, NAD-dependent protein deacetylase sirtuin-2 (Homo sapiens); assay: Competitive inhibition of human N-terminal His-tagged SIRT2 expressed in Escherichia coli up to uM using varying levels of p53 (Gln-Pro-Lys-Lys(Ac)) (317 to 320 residues) as substrate incubated for 3 hrs measured up to 30 mins in presence of NAD+ by Lineweaver-burk plot analysis; details: in the assay text read “incubated for 45 mins” for “incubated for 3 hrs”; summary of the method: as §2
N2a [16] = assay: Induction of neurite outgrowth in mouse Neuro2a cells assessed as differentiated cells at 2 uM measured after 24 hrs by microscopic analysis (reference value: 2.53 +/- 0.76%); format: functional; summary of the method: as §3
[17] = target: T2, NAD-dependent protein deacetylase sirtuin-1 (Homo sapiens); assay: Inhibition of human N-terminal His-tagged SIRT1 expressed in Escherichia coli at 50 uM using p53 (Arg-His-Lys-Lys(Ac)) (379 to 382 residues) as substrate incubated for 3 hrs measured up to 30 mins by fluorescence assay relative to control
[18] = target: T1, NAD-dependent protein deacetylase sirtuin-3, mitochondrial (Homo sapiens); assay: Inhibition of human N-terminal His-tagged SIRT3 (102 to 399 residues) expressed in Escherichia coli at 50 uM using p53 (Gln-Pro-Lys-Lys(Ac)) (317 to 320 residues) as substrate incubated for 3 hrs measured up to 30 mins by fluorescence assay relative to control
[19] = target: T5, NAD-dependent protein deacetylase sirtuin-2 (Homo sapiens); assay: Inhibition of human N-terminal His-tagged SIRT2 expressed in Escherichia coli at 10 uM using p53 (Gln-Pro-Lys-Lys(Ac)) (317 to 320 residues) as substrate incubated for 3 hrs measured up to 30 mins by fluorescence assay relative to control
N2a [20] = assay: Induction of neurite outgrowth in mouse Neuro2a cells at 0.2 to 2 uM measured after 24 to 48 hrs by microscopic analysis; format: functional, cell-based; summary of the method: as §3

inhibition [2] [%]	inhibition [3] [%]	inhibition [4] [%]	Ki [6] [nM]	IC50 [7] [nM]	inhibition [11] [%]	inhibition [15]	inhibition [17] [%]	inhibition [19] [%]	SMILES	inhibition of growth at 30 µM (MCF7 [8]) [%]	other results
61	6	51							C[C@H](NC(=O)[C@H](CCCCNC(=O)CNC(=O)c1ccccc1Nc1cccc(OCCc2ccccc2)c1)NC(=O)OCc1ccccc1)C(N)=O		solubility [1]: Insoluble
	0		68	310	73	Active	41		O=C1CNC(=O)[C@H](CCCCNC(=S)CNC(=O)c2ccccc2Nc2cccc(OCCc3ccccc3)c2)N1	96	growth inhibition (GI) (MCF7 [5]): Dose-dependent effect; GI50 (MCF7 [5]; MCF7, 72 h): 11500 nM; IC50 [9]: 77400 nM; Activity [10]: Active; Activity (N2a [12]): 12.27%; inhibition [13]: inactive; inhibition [14]: inactive; Activity (N2a [16]): 4.54%
80	16	28		1180	47		16	93	Cc1cc(C)nc(SCC(=O)Nc2cccc(Nc3ccccc3C(N)=O)c2)n1		inhibition [18]: 63%
17	2	13	470	600	59	Active	9	92	O=C(CNC(=O)c1ccccc1Nc1cccc(OCCc2ccccc2)c1)NCCCC[C@@H]1NC(=O)CNC1=O	40	Activity (N2a [20]): inactive

Source: ChEMBL document CHEMBL4350992, “Identification of Diketopiperazine-Containing 2-Anilinobenzamides as Potent Sirtuin 2 (SIRT2)-Selective Inhibitors Targeting the "Selectivity Pocket", Substrate-Binding Site, and NAD+-Binding Site” (J Med Chem, 2019)
